Experimental data published in ChEMBL document CHEMBL4043142, “Discovery of new leads against Mycobacterium tuberculosis using scaffold hopping and shape based similarity” (Bioorg Med Chem, 2017).
In brackets after ≈: the same amount, converted by molar mass.

Key:
[1] = Half life in mouse microsomes; format: ADME, Microsome
[2] = test system: Mycobacterium tuberculosis; experiment: Antitubercular activity against Mycobacterium tuberculosis H37Rv ATCC 25618 after 6 days by resazurin dye based assay; format: functional; conditions: H37Rv ATCC 25618, 144 h
Vero = experiment: Cytotoxicity against African green monkey Vero cells after 72 hrs by MTT assay; format: cell-based; conditions: Chlorocebus sabaeus
[3] = Protection index, ratio of IC50 for HepG2 cells to MIC for Mycobacterium tuberculosis H37Rv
HepG2 [4] = experiment: Cytotoxicity against human HepG2 cells after 48 hrs by CellTiter-Glo assay; format: cell-based; conditions: HepG2, 48 h
[5] = Protection index, ratio of IC50 for African green monkey Vero cells to MIC for Mycobacterium tuberculosis H37Rv
Pseudomonas aeruginosa = experiment: Antimicrobial activity against gram-negative Pseudomonas aeruginosa ATCC 27853 at 32 ug/ml after 18 hrs; format: functional; conditions: ATCC 27853, 18 h
Summary of the method: (§1)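 Whole-cell growth inhibition screen at a single final concentration of 32 µg/mL, in duplicate on different plates, with 0.3% DMSO final. Bacteria grown overnight in cation-adjusted Mueller Hinton broth at 37°C, diluted 40-fold, and grown 1.5-3 h to mid-log. Wells seeded at 5×10^5 CFU/mL and incubated 18 h at 37°C without shaking. OD600 read; percent inhibition calculated against media-only and untreated-bacteria controls on the same plate. Colistin (Gram-negative) and vancomycin (Gram-positive) were the standards.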

Staphylococcus aureus = experiment: Antimicrobial activity against gram-positive Staphylococcus aureus ATCC 43300 at 32 ug/ml after 18 hrs; format: functional; conditions: ATCC 43300, 18 h; summary of the method: as §1
Candida albicans = experiment: Antifungal activity against Candida albicans ATCC 90028 at 32 ug/ml after 24 hrs; format: functional; conditions: ATCC 90028, 24 h
[6] = test system: Mycobacterium tuberculosis; experiment: Antitubercular activity against Mycobacterium tuberculosis H37Rv at 50 ug/ml after 5 days by microplate alamar blue assay relative to control; format: functional; conditions: 120 h
Summary of the method: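 M. tuberculosis H37Rv tested by microplate alamar blue assay, reading the resazurin-to-resorufin colour change, at an initial 50 µg/ml. Rifampicin and isoniazid were the standards.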

[7] = test system: Mycobacterium tuberculosis; experiment: Antitubercular activity against Mycobacterium tuberculosis H37Rv after 5 days by microplate alamar blue assay; format: functional; conditions: 120 h
Klebsiella pneumoniae = experiment: Antimicrobial activity against gram-negative Klebsiella pneumoniae ATCC 700603 at 32 ug/ml after 18 hrs; format: functional; conditions: ATCC 700603, 18 h; summary of the method: as §1
Cryptococcus neoformans = experiment: Antifungal activity against Cryptococcus neoformans var. grubii ATCC 208821 at 32 ug/ml after 24 hrs; format: functional; conditions: ATCC 208821, 24 h
Summary of the method: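 Single-concentration antifungal screen at a final 32 µg/mL, n=2 on different plates. Fungi grown 3 days on YPD agar at 30°C; suspension of 1-5×10^6 cells/mL made from five colonies, then diluted in YNB broth. Incubated 35°C for 24 h without shaking. C. albicans read at OD530. C. neoformans read as OD600-570 after resazurin (0.001% final) and a further 2 h at 35°C. Inhibition calculated against on-plate controls; fluconazole was the standard.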

Acinetobacter baumannii = experiment: Antimicrobial activity against gram-negative Acinetobacter baumannii ATCC 19606 at 32 ug/ml after 18 hrs; format: functional; conditions: ATCC 19606 = CIP 70.34 = JCM 6841, 18 h; summary of the method: as §1
[8] = Drug metabolism in rat liver microsomes after 60 mins; format: ADME, microsome; conditions: read-out: Drug metabolism
Summary of the method: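 Rat liver microsomes incubated with compound for 60 min. Stability followed as the peak area ratio of compound to internal standard. p-Nitrophenol conversion to p-nitrocatechol served as the positive control.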

[9] = Cytotoxicity against African green monkey Vero cells after 72 hrs by sulforhodamine B assay; format: cell-based; conditions: chlorocebus sabaeus
HepG2 [10] = experiment: Cytotoxicity against human HepG2 cells after 24 hrs by MTT assay; format: cell-based; conditions: HepG2, 24 h
Summary of the method: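 HepG2 cells seeded at 25,000-50,000 per well and allowed to adhere about 24 h at 37°C in 5% CO2. Serial dilutions (300, 100, 50, 10, 1, 0.1 µM) added in triplicate and incubated 24 h. MTT added to 10% of the total volume for 2-4 h in the dark. Formazan dissolved in 100% DMSO, absorbance read at 570 nm, and IC50 calculated.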

| SMILES | inhibition at 32 µg/mL (Pseudomonas aeruginosa) [%] | inhibition at 32 µg/mL (Staphylococcus aureus) [%] | inhibition at 32 µg/mL (Candida albicans) [%] | inhibition at 50 µg/mL [6] [%] | MIC95 [7] [µg/mL] | inhibition at 32 µg/mL (Acinetobacter baumannii) [%] | also measured |
| --- | --- | --- | --- | --- | --- | --- | --- |
| COc1ccc(-c2cc(CN3CCSCC3)c(C)n2-c2ccc(F)cc2)cc1 | – | – | – | – | – | – | half-life [1]: < 5 min; MIC [2]: 0.2 µM (≈ 0.0793 µg/mL); IC50 (Vero): > 302 µM; Ratio [3]: 127.5 - 1937.5; IC50 (HepG2 [4]): > 2420 µM; Ratio [5]: 127.5 - 1937.5 |
| CSc1ccc(-c2cc(CN3CCSCC3)c(C)n2-c2ccc(F)cc2)cc1 | – | – | – | – | – | – | half-life [1]: 10 min; MIC [2]: 0.16 µM (≈ 0.066 µg/mL); IC50 (Vero): 15.2 µM; Ratio [3]: 127.5 - 1937.5; IC50 (HepG2 [4]): 5.9 µM; Ratio [5]: 127.5 - 1937.5 |
| Cc1ccn2c(CN3CCOCC3)c(-c3ccccc3)nc2c1 | 10.6 to 15.2 | 15.8 to 23.5 | 0.89 to 1.68 | 95 | 40 (≈ 130 µM) | – | – |
| Cc1ccc(-c2cc(CN3CCSCC3)c(C)n2-c2ccc(F)cc2)cc1 | – | – | – | – | – | – | half-life [1]: 8.2 min; MIC [2]: 0.16 µM (≈ 0.0609 µg/mL); IC50 (Vero): 179 µM; Ratio [3]: 127.5 - 1937.5; IC50 (HepG2 [4]): 24 µM; Ratio [5]: 127.5 - 1937.5 |
| COc1ccc(-c2nc3ccccc3n2-c2ccc(Cl)cc2)c(OC)c1 | – | 10.9 to 14.2 | 2.68 to 3.53 | 95 | 48.3 (≈ 132 µM) | – | inhibition at 32 µg/mL (Klebsiella pneumoniae): 3.25 to 9.39% |
| Fc1ccc(-c2nc3ccccn3c2CN2CCOCC2)cc1 | 11 to 14.3 | 22.3 to 30.3 | 0.63 to 5.39 | 95 | 22.2 (≈ 71.3 µM) | – | – |
| COc1ccc(-c2nc3ccccc3n2-c2ccccc2)cc1O | 1.32 to 7.73 | 7.7 to 15.5 | 6.64 to 11.3 | 95 | 8 (≈ 25.3 µM) | – | – |
| Cc1c(CN2CCOCC2)cc(-c2ccc(C(C)C)cc2)n1-c1ccc(F)cc1 | – | – | – | – | – | – | half-life [1]: > 30 min; MIC [2]: 0.12 µM (≈ 0.0471 µg/mL); IC50 (Vero): 50.1 µM; IC50 (HepG2 [4]): 15.3 µM |
| Cc1ccn2c(CN3CCCCC3)c(-c3ccccc3)nc2c1 | – | – | – | 95 | 33.7 (≈ 110 µM) | – | – |
| COc1ccc(-c2nc3ccccc3n2-c2ccc(C(C)C)cc2)cc1 | 6.29 to 15.7 | 6.25 to 12.4 | 13.1 to 14.2 | 68 | > 50 | 23.8 to 36.1 | inhibition at 32 µg/mL (Cryptococcus neoformans): 7.06 to 11% |
| COc1ccc(-c2nc3ccccc3n2-c2cc(C)ccc2C)cc1 | 5.72 to 19.7 | 9.57 to 10 | 1.69 to 4.32 | 80 | > 50 | 3.5 to 38.8 | – |
| c1ccc(-c2nc3ccccn3c2CN2CCCCC2)cc1 | 11.4 to 17.7 | 14.8 to 19.4 | 2.41 to 3.93 | 95 | > 50 | 1.56 to 10.4 | – |
| COc1ccc(-c2nc3ccccc3n2-c2ccc(F)cc2)cc1 | 5.18 to 12.8 | 11.6 to 12.7 | 1.62 to 1.69 | 6 | > 50 | – | – |
| Cc1ccn2c(CN3CCOCC3)c(-c3ccc(F)cc3)nc2c1 | 9.71 to 27 | 20.1 to 21.8 | 2.74 to 7.44 | 95 | 23.9 (≈ 73.5 µM) | – | – |
| COc1ccc(-c2nc3ccccc3n2-c2cccc(Cl)c2)cc1 | 7.07 to 24.5 | 14.1 to 16 | 4.66 to 7.76 | 0 | > 50 | – | – |
| Cc1ccc2nc(-c3ccc(F)cc3)c(CN3CCOCC3)n2c1 | – | 25.1 to 26.2 | 3.4 to 6.17 | 95 | 17 (≈ 52.2 µM) | – | – |
| COc1ccc(-c2nc3ccccc3n2-c2ccc(Cl)cc2)cc1OC | – | 1.03 to 9.81 | 7.63 to 8.23 | 95 | 20.3 (≈ 55.6 µM) | 39.9 to 42.6 | metabolised at 1 h [8]: 5%; inhibition at 32 µg/mL (Cryptococcus neoformans): 0.95 to 4.02%; GI50 at 72 h [9]: 8.2 µM; IC50 (HepG2 [10]): 49.9 µM |
| Oc1ccc(-c2nc(-c3ccccc3)cn2-c2ccccc2)cc1 | – | – | – | 95 | 17.8 (≈ 57 µM) | – | – |
| COc1ccc(-c2nc3ccccc3n2-c2ccc(Br)cc2)cc1 | – | 12.3 to 15 | 9.75 to 11.7 | 92 | > 50 | 1.56 to 58.1 | metabolised at 1 h [8]: 2%; GI50 at 72 h [9]: 5 µM; IC50 (HepG2 [10]): 113 µM |
| COc1ccc(-c2nc3ccccc3n2-c2ccc(Cl)cc2)cc1 | 1.34 to 9.75 | – | 12.2 to 12.9 | 95 | 2.3 (≈ 6.87 µM) | – | metabolised at 1 h [8]: 0%; GI50 at 72 h [9]: 29 µM; IC50 (HepG2 [10]): 203 µM |
| COc1ccc(-c2nc3ccccc3n2-c2cccc(OC)c2)cc1 | 9.8 to 11.2 | 7.42 to 20.4 | 5.26 to 8.76 | 14 | > 50 | 19.7 to 59.9 | – |
| COc1ccc(-c2nc(-c3ccccc3)cn2-c2ccccc2)cc1 | 2.98 to 16.6 | 3.07 to 13.3 | 17.5 to 26.4 | 95 | 20.3 (≈ 62.2 µM) | 23.1 to 34.8 | – |
| COc1cccc(-c2nc3ccccc3n2-c2ccc(Cl)cc2)c1 | 2.25 to 13 | – | 4.73 to 28.1 | 67 | > 50 | 49.4 to 50.8 | inhibition at 32 µg/mL (Cryptococcus neoformans): 6.16 to 19.6% |
| NNC(=O)c1ccncc1 [ISONIAZID] | – | – | – | 95 | 0.06 to 0.11 (≈ 0.438 to 0.802 µM) | – | – |
| CO[C@H]1/C=C/O[C@@]2(C)Oc3c(C)c(O)c4c(O)c(c(/C=N/N5CCN(C)CC5)c(O)c4c3C2=O)NC(=O)/C(C)=C\C=C\[C@H](C)[C@H](O)[C@@H](C)[C@@H](O)[C@@H](C)[C@H](OC(C)=O)[C@@H]1C [RIFAMPIN] | – | – | – | 95 | 0.03 to 0.5 (≈ 0.0365 to 0.608 µM) | – | – |
